Published values of several laboratories.
Target: Serine/threonine-protein kinase PAK 1 (PAK1, Homo sapiens, UniProt Q13153)

O=C(NCCCN1CCOCC1)c1ccc(Nc2nccc(-c3cc4ccccc4s3)n2)cc1 — remaining binding (binding, competition with immobilised ligand; 1 µM): 84%
FC(F)(F)c1ccc2c(c1)nc(-c1cccnc1)n2C1CC1 — remaining binding (cell-free assay, competition with immobilised ligand; 1 µM): 100%
CN(C)c1ncc(F)c(-c2cnn3ncccc23)n1 — remaining binding (binding; 1 µM): 87%
CCN1CCN(Cc2ccc(C(=O)Nc3ccc(C)c(Oc4ccc5c(c4)CC(=O)N5)c3)cc2C(F)(F)F)CC1 — remaining binding (binding, competition with immobilised ligand; 1 µM): 100%
CC1CCCN1c1nccc(-c2cnn3ncccc23)n1 (stereo not drawn) — remaining binding (binding; 1 µM): 100%
CC(C)(C)c1ccc(-c2nc(CBr)nn2-c2cccc(O)c2)cc1 — remaining binding (cell-free assay, competition with immobilised ligand; 10 µM): 98%
C[C@@H]1CCN(c2nccc(-c3cnn4ncccc34)n2)C1 — remaining binding (binding; 1 µM): 100%
CO[C@H]1CC[C@H](CNc2ccc(S(=O)(=O)NC(=O)c3ccc(N4CCN(CC5=C(c6ccc(Cl)cc6)CC(C)(C)CC5)CC4)cc3Oc3cnc4[nH]ccc4c3)cc2[N+](=O)[O-])CC1 — remaining binding (cell-free assay, competition with immobilised ligand; 1 µM): 78%
CNC(=O)[C@@H]1CC[C@@H](n2c(-c3ccc4cnccc4c3)nc3ccc(C(=O)NCc4cccc(C(N)=O)c4)cc32)C1 — remaining binding (binding, competition with immobilised ligand; 1 µM): 100%
CN(c1nccc(-c2cnn3ncccc23)n1)C1CC1 — remaining binding (binding; 1 µM): 100%
Cc1nc(C2CCN(C(=O)c3ccc(OC(F)(F)F)cc3N)CC2)c2ncc(N3CCN(C)CC3)cc2n1 — remaining binding (cell-free assay, competition with immobilised ligand; 1 µM): 100%
F[C@@H]1CCN(c2nccc(-c3cnn4ncccc34)n2)C1 — remaining binding (binding; 1 µM): 100%
O=C(NCCCN1CCOCC1)c1ccc(Nc2ncc(Cl)c(-c3ccc(Cl)s3)n2)cc1 — remaining binding (binding, competition with immobilised ligand; 1 µM): 98%
CS(=O)(=O)c1cc(C2(NC(=O)c3cncc4c3cnn4-c3ccc(F)cc3)CC2)ccn1 — remaining binding (cell-free assay, competition with immobilised ligand; 1 µM): 100%
Nc1ncc2c(n1)-c1c([nH]c3ccc(C#CC4CC4)cc13)CCCC2 — remaining binding (binding, competition with immobilised ligand; 1 µM): 83%
